Experiments:
[1] = species: Rattus norvegicus; assay: The compound was tested for the plasma binding in rat; format: ADME, organism-based
[2] = The compound was tested for the plasma binding in human; format: ADME, cell-free
How it was run: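 Fresh heparinized human plasma (1.0 mL, obtained daily) was spiked with 0.02 mL test solution and incubated about 15 min. Duplicate samples went through saline-equilibrated Sephadex G-25 desalting columns by centrifugation. Eluate and gel were γ-counted for 1 min or to 1% σ error. % bound = net cpm eluate / net cpm (eluate + gel) × 100.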

[3] = tested on: Rattus norvegicus; assay: Biodistribution of compound in rat blood after 5 min of administration; format: ADME, organism-based; settings: in vivo
How it was run: (§1)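 Female Sprague-Dawley rats (150–200 g) received the 99mTc complex in normal saline (~12.5 μCi/mL) via a lateral tail vein at ~25 μCi/kg. They were killed by cervical dislocation 5 min after injection. Tissues were washed with saline, blotted, weighed and γ-counted, and the read-out was percent injected dose per g tissue.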

[4] = tested on: Rattus norvegicus; assay: Biodistribution of compound in rat heart after 5 min of administration; format: ADME, organism-based; settings: in vivo; how it was run: as §1
[5] = tested on: Rattus norvegicus; assay: Biodistribution of compound in rat kidney after 5 min of administration; format: ADME, organism-based; settings: in vivo; how it was run: as §1
[6] = tested on: Rattus norvegicus; assay: Biodistribution of compound in rat liver after 5 min of administration; format: ADME, organism-based; settings: in vivo; how it was run: as §1
[7] = tested on: Rattus norvegicus; assay: Biodistribution of compound in rat lung after 5 min of administration; format: ADME, organism-based; settings: in vivo
How it was run: (§2)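 Rats received the 99mTc complex in normal saline (~12.5 μCi/mL) by lateral tail vein injection at ~25 μCi/kg and were killed by cervical dislocation at the stated time. Tissues were washed with saline, blotted, weighed and γ-counted to give percent injected dose/g. Time-course values are averages of male and female rats.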

[8] = Biodistribution of compound in rat muscle after 5 min of administration; format: ADME, organism-based, Muscle tissue; settings: in vivo; how it was run: as §2
[9] = tested on: Rattus norvegicus; assay: Biodistribution of compound in rat blood at 90 min after intravenous administration; format: ADME, organism-based; settings: in vivo, 1.5 h
How it was run: (§3)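 Time course in Sprague-Dawley rats after lateral tail-vein injection of the 99mTc complex in normal saline (~12.5 μCi/mL) at ~25 μCi/kg. Tissues were sampled at the stated times, washed with saline, blotted, weighed and γ-counted to give percent injected dose per g. Values are averages of male and female rats.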

[10] = tested on: Rattus norvegicus; assay: Biodistribution of compound in rat urine at 1440 min after intravenous administration; format: ADME, organism-based; settings: in vivo, 24 h; how it was run: as §2
[11] = tested on: Rattus norvegicus; assay: Biodistribution of compound in rat urine at 360 min after intravenous administration; format: ADME, organism-based; settings: in vivo, 6 h; how it was run: as §2
[12] = tested on: Rattus norvegicus; assay: Biodistribution of compound in rat blood at 1440 min after intravenous administration; format: ADME, organism-based; settings: in vivo, 24 h; how it was run: as §3
[13] = tested on: Rattus norvegicus; assay: Biodistribution of compound in rat blood at 180 min after intravenous administration; format: ADME, organism-based; settings: in vivo, 3 h; how it was run: as §3
[14] = tested on: Rattus norvegicus; assay: Biodistribution of compound in rat blood at 360 min after intravenous administration; format: ADME, organism-based; settings: in vivo, 6 h; how it was run: as §3
[15] = tested on: Rattus norvegicus; assay: Biodistribution of compound in rat blood at 5 min after intravenous administration; format: ADME, organism-based; settings: in vivo; how it was run: as §3
[16] = tested on: Rattus norvegicus; assay: Biodistribution of compound in rat gonads at 1440 min after intravenous administration; format: ADME, organism-based, Gonad; settings: in vivo, 24 h; how it was run: as §3
[17] = tested on: Rattus norvegicus; assay: Biodistribution of compound in rat gonads at 180 min after intravenous administration; format: ADME, organism-based, Gonad; settings: in vivo, 3 h; how it was run: as §3
[18] = tested on: Rattus norvegicus; assay: Biodistribution of compound in rat gonads at 360 min after intravenous administration; format: ADME, organism-based, Gonad; settings: in vivo, 6 h; how it was run: as §3
[19] = tested on: Rattus norvegicus; assay: Biodistribution of compound in rat gonads at 45 min after intravenous administration; format: ADME, organism-based, Gonad; settings: in vivo, 0.75 h; how it was run: as §3
[20] = tested on: Rattus norvegicus; assay: Biodistribution of compound in rat gonads at 5 min after intravenous administration; format: ADME, organism-based, Gonad; settings: in vivo; how it was run: as §3
[21] = tested on: Rattus norvegicus; assay: Biodistribution of compound in rat gonads at 90 min after intravenous administration; format: ADME, organism-based, Gonad; settings: in vivo, 1.5 h; how it was run: as §3
[22] = tested on: Rattus norvegicus; assay: Biodistribution of compound in rat heart at 1440 min after intravenous administration; format: ADME, organism-based; settings: in vivo, 24 h; how it was run: as §3
[23] = tested on: Rattus norvegicus; assay: Biodistribution of compound in rat heart at 180 min after intravenous administration; format: ADME, organism-based; settings: in vivo, 3 h; how it was run: as §3
[24] = tested on: Rattus norvegicus; assay: Biodistribution of compound in rat heart at 360 min after intravenous administration; format: ADME, organism-based; settings: in vivo, 6 h; how it was run: as §3
[25] = tested on: Rattus norvegicus; assay: Biodistribution of compound in rat heart at 45 min after intravenous administration; format: ADME, organism-based; settings: in vivo, 0.75 h; how it was run: as §3
[26] = tested on: Rattus norvegicus; assay: Biodistribution of compound in rat heart at 5 min after intravenous administration; format: ADME, organism-based; settings: in vivo; how it was run: as §3
[27] = tested on: Rattus norvegicus; assay: Biodistribution of compound in rat heart at 90 min after intravenous administration; format: ADME, organism-based; settings: in vivo, 1.5 h; how it was run: as §3
[28] = tested on: Rattus norvegicus; assay: Biodistribution of compound in rat kidney at 1440 min after intravenous administration; format: ADME, organism-based; settings: in vivo, 24 h; how it was run: as §3
[29] = tested on: Rattus norvegicus; assay: Biodistribution of compound in rat kidney at 180 min after intravenous administration; format: ADME, organism-based; settings: in vivo, 3 h; how it was run: as §3
[30] = tested on: Rattus norvegicus; assay: Biodistribution of compound in rat kidney at 360 min after intravenous administration; format: ADME, organism-based; settings: in vivo, 6 h; how it was run: as §3
[31] = tested on: Rattus norvegicus; assay: Biodistribution of compound in rat kidney at 45 min after intravenous administration; format: ADME, organism-based; settings: in vivo, 0.75 h; how it was run: as §3
[32] = tested on: Rattus norvegicus; assay: Biodistribution of compound in rat kidney at 5 min after intravenous administration; format: ADME, organism-based; settings: in vivo; how it was run: as §3
[33] = tested on: Rattus norvegicus; assay: Biodistribution of compound in rat kidney at 90 min after intravenous administration; format: ADME, organism-based; settings: in vivo, 1.5 h; how it was run: as §3
[34] = tested on: Rattus norvegicus; assay: Biodistribution of compound in rat liver at 1440 min after intravenous administration; format: ADME, organism-based; settings: in vivo, 24 h; how it was run: as §3
[35] = tested on: Rattus norvegicus; assay: Biodistribution of compound in rat liver at 180 min after intravenous administration; format: ADME, organism-based; settings: in vivo, 3 h; how it was run: as §3
[36] = tested on: Rattus norvegicus; assay: Biodistribution of compound in rat liver at 360 min after intravenous administration; format: ADME, organism-based; settings: in vivo, 6 h; how it was run: as §2

Bis(1,3,5-trimethylbenzene)technetium
Plasma binding [1]: 11% | Plasma binding [2]: 21% | Dose/g [3]: 0.096% | Dose/g [4]: 1.9% | Dose/g [5]: 7.9% | Dose/g [6]: 0.98% | Dose/g [7]: 0.82% | Dose/g [8]: 0.35% | Dose/ml [9]: 1.02 % dose | Dose/ml [10]: 26 % dose | Dose/ml [11]: 16 % dose | Dose/ml [12]: 0.13 % dose | Dose/ml [13]: 0.67 % dose | Dose/ml [14]: 0.52 % dose | Dose/ml [15]: 2.67 % dose | Dose/g [16]: 0.018 % dose | Dose/g [17]: 0.055 % dose | Dose/g [18]: 0.05 % dose | Dose/g [19]: 0.86 % dose | Dose/g [20]: 0.1 % dose | Dose/g [21]: 0.067 % dose | Dose/g [22]: 0.77 % dose | Dose/g [23]: 1 % dose | Dose/g [24]: 1.14 % dose | Dose/g [25]: 1.2 % dose | Dose/g [26]: 1.37 % dose | Dose/g [27]: 1.17 % dose | Dose/g [28]: 0.4 % dose | Dose/g [29]: 1.9 % dose | Dose/g [30]: 0.9 % dose | Dose/g [31]: 5.8 % dose | Dose/g [32]: 13.6 % dose | Dose/g [33]: 2 % dose/organ | Dose/g [34]: 0.3 % dose/organ | Dose/g [35]: 1.9 % dose/organ | Dose/g [36]: 0.8 % dose/organ

Reference: ChEMBL document CHEMBL1125797, “Synthesis, characterization and myocardial uptake of cationic bis(arene)technetium(I) complexes” (J Med Chem, 1991)
